Measured values from ChEMBL document CHEMBL1140934, “Structure-activity relationships of antitubercular nitroimidazoles. 2. Determinants of aerobic activity and quantitative structure-activity relationships” (2009).
In brackets after ≈: the same amount, converted by molar mass.

Tests used:
[1] = test system: Mycobacterium tuberculosis; assay: Antimycobacterial activity against wild type Mycobacterium tuberculosis H37Rv NRP-2 stage after 3 weeks under anaerobic condition; assay type: functional; conditions: 504 h
In short: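 H37Rv was anaerobically adapted from OD650 0.005 in glycerol-free Dubos broth, in sealed stirred tubes (head-space ratio 0.5) for 3 weeks at 37°C. Cultures were dispensed in an anaerobic chamber onto drug (2% DMSO final) and held anaerobically 7 days at 37°C. Cells were washed, 2-fold diluted and spotted on 7H11 agar for 3 weeks. MAC: 90% reduction in visible growth. Isoniazid and metronidazole controls; CFU counts corroborated.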

[2] = test system: Mycobacterium tuberculosis; assay: Antimycobacterial activity against wild type Mycobacterium tuberculosis H37Rv ATCC 27294 after 2 weeks; assay type: functional; conditions: 336 h
In short: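 M. tuberculosis H37Rv was grown in 7H9 with 0.05% Tween 80, 0.2% glycerol and ADC to OD650 0.2, then diluted 1:1000. It was added to 2-fold serial drug dilutions in the same medium (11 dilutions, 200 µM to 0.19 µM). Plates were incubated 2 weeks at 37°C and MIC99 read macroscopically. Three independent determinations.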

[3] = test system: Mycobacterium tuberculosis; assay: Ratio of Kcat/Km for Mycobacterium tuberculosis F420-dependent nitroreductase by Michaelis-Menten equation
In short: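 Buffer was 200 mM Tris pH 8.0 with 0.01% Triton X-100 and 20 µM H2F420. H2F420 was made with recombinant Mtb FGD1, which was then heat-inactivated (65°C, 10 min) and removed by ultrafiltration. F420 came from M. smegmatis.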

Row | Compound | MBC [1] [µM] | MIC [2] [µM] | kcat/Km [3] [M⁻¹ s⁻¹]
1 | O=[N+]([O-])c1cn2c(n1)SC[C@@H](OCc1ccc(OC(F)(F)F)cc1)C2 | 25 (≈ 9.38 µg/mL) | 0.8 (≈ 0.3 µg/mL) | 2430
2 | CC(=O)N1CC(OCc2ccc(OC(F)(F)F)cc2)Cn2cc([N+](=O)[O-])nc21 (single isomer, unassigned) | 31.2 (≈ 12.5 µg/mL) | 6.25 (≈ 2.5 µg/mL) | –
3 | O=[N+]([O-])c1cn2c(n1)OC[C@@H](NCc1ccc(OCc3ccccc3)cc1)C2 | 6.25 (≈ 2.38 µg/mL) | 0.15 (≈ 0.0571 µg/mL) | 3450
4 | O=[N+]([O-])c1cn2c(n1)CC[C@@H](OCc1ccc(OC(F)(F)F)cc1)C2 | 250 (≈ 89.3 µg/mL) | 25 (≈ 8.93 µg/mL) | 400
5 | O=[N+]([O-])c1cn2c(n1)OC[C@@H](NCCCCCc1ccc(OC(F)(F)F)cc1)C2 | 6.25 (≈ 2.59 µg/mL) | 0.078 (≈ 0.0323 µg/mL) | 15200
6 | N[C@@H]1COc2nc([N+](=O)[O-])cn2C1 | > 500 | > 100 | –
7 | O=[N+]([O-])c1cn2c(n1)OC[C@@H](NCCCc1ccc(OC(F)(F)F)cc1)C2 | 3.12 (≈ 1.21 µg/mL) | 0.078 (≈ 0.0301 µg/mL) | 5120
8 | O=[N+]([O-])c1cn2c(n1)OC[C@@H](NCCCCc1ccc(OC(F)(F)F)cc1)C2 | 3.13 (≈ 1.25 µg/mL) | 0.039 (≈ 0.0156 µg/mL) | 8570
9 | O=[N+]([O-])c1cn2c(n1)OC[C@@H](NCc1ccc(OC(F)(F)F)cc1)C2 | 12.5 (≈ 4.48 µg/mL) | 0.31 (≈ 0.111 µg/mL) | 2870
10 | O=C(COc1ccc(OC(F)(F)F)cc1)N[C@@H]1COc2nc([N+](=O)[O-])cn2C1 | 62.5 (≈ 25.1 µg/mL) | 0.05 (≈ 0.0201 µg/mL) | 283
11 | O=[N+]([O-])c1cn2c(n1)S(=O)(=O)C[C@@H](OCc1ccc(OC(F)(F)F)cc1)C2 | 25 (≈ 10.2 µg/mL) | > 100 | –
12 | CN1C[C@@H](OCc2ccc(OC(F)(F)F)cc2)Cn2cc([N+](=O)[O-])nc21 | ≥ 100 | 6.25 (≈ 2.33 µg/mL) | 1020
13 | O=[N+]([O-])c1cn2c(n1)NC[C@@H](OCc1ccc(OC(F)(F)F)cc1)C2 | 125 (≈ 44.8 µg/mL) | 0.8 (≈ 0.287 µg/mL) | 4050
14 | O=[N+]([O-])c1cn2c(n1)SC[C@H](OCc1ccc(OC(F)(F)F)cc1)C2 | 50 (≈ 18.8 µg/mL) | 50 (≈ 18.8 µg/mL) | –
15 | O=[N+]([O-])c1cn2c(n1)OC[C@@H](NCCc1ccc(OC(F)(F)F)cc1)C2 | 6.25 (≈ 2.33 µg/mL) | 0.16 (≈ 0.0596 µg/mL) | 1830
16 | O=[N+]([O-])c1cn2c(n1)OC[C@@H](NCc1ccc(OCc3ccc(OC(F)(F)F)cc3)cc1)C2 | 1.56 (≈ 0.724 µg/mL) | 0.16 (≈ 0.0743 µg/mL) | 1230
17 | O=[N+]([O-])c1cn2c(n1)OC[C@@H](OCc1ccc(OC(F)(F)F)cc1)C2 [PRETOMANID] | 6.25 (≈ 2.25 µg/mL) | 0.8 (≈ 0.287 µg/mL) | 2580
18 | O=CN1CC(OCc2ccc(OC(F)(F)F)cc2)Cn2cc([N+](=O)[O-])nc21 (single isomer, unassigned) | 25 (≈ 9.66 µg/mL) | 3.2 (≈ 1.24 µg/mL) | 1080
19 | O=[N+]([O-])c1cn2c(n1)[S+]([O-])C[C@@H](OCc1ccc(OC(F)(F)F)cc1)C2 (stereo partly drawn) | 50 (≈ 19.6 µg/mL) | > 100 | –
20 | O=[N+]([O-])c1cn2c(n1)OC[C@@H](NCc1ccc(OCc3ccc(F)cc3)cc1)C2 | 2 (≈ 0.797 µg/mL) | 0.2 (≈ 0.0797 µg/mL) | 7530
21 | CCCCc1ccc(CN[C@@H]2COc3nc([N+](=O)[O-])cn3C2)cc1 | 50 (≈ 16.5 µg/mL) | 0.78 (≈ 0.258 µg/mL) | 900
